ChEMBL document CHEMBL4257453, “Identification of karanjin isolated from the Indian beech tree as a potent CYP1 enzyme inhibitor with cellular efficacy via screening of a natural product repository” (Medchemcomm, 2018)

What was measured:
Cytochrome P450 1A2 = molecular target: T1, Cytochrome P450 1A2 (Homo sapiens, UniProt P05177); assay: Inhibition of human recombinant CYP1A2 expressed in HEK293 cells using 3-cyano-7-ethoxycoumarin substrate preincubated for 30 mins followed by substrate addition and measured after 60 mins by fluorescence assay relative to control; format: ADME, cell-based
T1 sequence (P05177 whole entry): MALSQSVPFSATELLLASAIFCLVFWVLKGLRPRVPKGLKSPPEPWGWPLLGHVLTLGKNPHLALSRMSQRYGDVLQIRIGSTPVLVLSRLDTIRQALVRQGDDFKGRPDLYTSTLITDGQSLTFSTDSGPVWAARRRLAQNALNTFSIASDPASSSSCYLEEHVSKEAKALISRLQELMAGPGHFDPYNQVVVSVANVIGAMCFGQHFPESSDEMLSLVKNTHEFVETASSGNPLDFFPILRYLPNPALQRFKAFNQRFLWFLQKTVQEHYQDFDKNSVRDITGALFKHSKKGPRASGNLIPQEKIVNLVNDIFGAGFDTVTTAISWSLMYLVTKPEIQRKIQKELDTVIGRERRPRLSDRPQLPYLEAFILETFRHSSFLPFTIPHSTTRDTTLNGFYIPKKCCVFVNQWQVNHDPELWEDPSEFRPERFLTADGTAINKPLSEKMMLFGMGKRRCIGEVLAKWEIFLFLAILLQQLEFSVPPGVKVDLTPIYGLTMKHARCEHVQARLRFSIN
Outline: (§1)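 HEK293 cells adapted to suspension and transiently transfected with pcDNA3.1 plasmids carrying the individual CYP; 100×10^3 cells per well in triplicate. […] Fluorogenic substrate is then added at 5 μM and fluorescence read for 60 min.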

Cytochrome P450 2C19 = Cytochrome P450 2C19 (Homo sapiens, UniProt P33261); assay: Inhibition of human recombinant CYP2C19 expressed in HEK293 cells using 3-cyano-7-ethoxycoumarin substrate substrate preincubated for 30 mins followed by substrate addition and measured after 60 mins by fluorescence assay relative to control; format: ADME, cell-based; outline: as §1
Cytochrome P450 2D6 = Cytochrome P450 2D6 (Homo sapiens, UniProt P10635); assay: Inhibition of human recombinant CYP2D6 expressed in HEK293 cells using 7-ethoxy-methyloxy-3-cyanocoumarin substrate substrate preincubated for 30 mins followed by substrate addition and measured after 60 mins by fluorescence assay relative to control; format: ADME, cell-based; outline: as §1
Cytochrome P450 1A1 = molecular target: T2, Cytochrome P450 1A1 (Homo sapiens, UniProt P04798); assay: Inhibition of human recombinant CYP1A1 expressed in HEK293 cells using 7-ethoxyresorufin substrate preincubated for 30 mins followed by substrate addition and measured after 60 mins by fluorescence assay relative to control; format: cell-based; outline: as §1
T2 sequence (P04798 whole entry): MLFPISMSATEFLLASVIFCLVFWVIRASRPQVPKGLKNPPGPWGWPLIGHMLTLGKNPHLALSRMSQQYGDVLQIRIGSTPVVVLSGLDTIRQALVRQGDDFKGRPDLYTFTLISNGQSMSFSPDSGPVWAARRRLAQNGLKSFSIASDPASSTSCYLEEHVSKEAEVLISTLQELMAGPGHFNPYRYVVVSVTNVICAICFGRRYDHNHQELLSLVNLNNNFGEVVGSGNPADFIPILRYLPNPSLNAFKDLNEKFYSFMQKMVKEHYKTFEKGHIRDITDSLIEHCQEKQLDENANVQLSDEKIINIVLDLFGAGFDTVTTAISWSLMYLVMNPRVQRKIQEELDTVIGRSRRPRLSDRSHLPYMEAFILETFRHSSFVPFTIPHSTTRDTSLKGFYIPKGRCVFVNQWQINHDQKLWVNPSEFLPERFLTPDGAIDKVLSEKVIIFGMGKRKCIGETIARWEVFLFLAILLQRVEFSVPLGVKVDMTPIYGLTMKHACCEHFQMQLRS

Cytochrome P450 3A4 = Cytochrome P450 3A4 (Homo sapiens, UniProt P08684); assay: Inhibition of human recombinant CYP3A4 expressed in HEK293 cells using dibenzylfluorescein substrate substrate preincubated for 30 mins followed by substrate addition and measured after 60 mins by fluorescence assay relative to control; format: ADME, cell-based
Outline: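 HEK293 cells adapted to suspension and transiently transfected with pcDNA3.1 plasmids carrying the individual CYP; 100×10^3 cells per well in triplicate. Fluorogenic substrate is then added at 5 μM and fluorescence read for 60 min.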

CYP2D6 = CYP2D6 (Homo sapiens, UniProt P10635); assay: Inhibition of recombinant human CYP2D6 expressed in baker's yeast-derived microsomes (Sacchrosomes) at 10 uM using 7-ethoxy-methyloxy-3-cyanocoumarin substrate by EROD assay relative to control; format: ADME; conditions: probe 7-ethoxy-methyloxy-3-cyanocoumarin
Outline: (§2)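 Yeast microsomes carrying recombinant CYP (Sacchrosomes). […] Substrates per isoform are 7-ethoxyresorufin, 3-cyano-7-ethoxycoumarin, EOMCC or dibenzylfluorescein, read as endpoint fluorescence. Background from compound-only wells without enzyme is subtracted. Independent triplicate runs; α-naphthoflavone positive control.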

Cytochrome P450 2C9 = Cytochrome P450 2C9 (Homo sapiens, UniProt P11712); assay: Inhibition of human recombinant CYP2C9 expressed in HEK293 cells using 3-cyano-7-ethoxycoumarin substrate substrate preincubated for 30 mins followed by substrate addition and measured after 60 mins by fluorescence assay relative to control; format: ADME, cell-based; outline: as §1
CYP1B1 = molecular target: T3, CYP1B1 (Homo sapiens, UniProt Q16678); assay: Inhibition of recombinant human CYP1B1 expressed in baker's yeast-derived microsomes (Sacchrosomes) at 10 uM using 7-ethoxyresorufin substrate by EROD assay relative to control; format: ADME; conditions: probe 7-ethoxyresorufin; outline: as §2
T3 sequence (Q16678 whole entry): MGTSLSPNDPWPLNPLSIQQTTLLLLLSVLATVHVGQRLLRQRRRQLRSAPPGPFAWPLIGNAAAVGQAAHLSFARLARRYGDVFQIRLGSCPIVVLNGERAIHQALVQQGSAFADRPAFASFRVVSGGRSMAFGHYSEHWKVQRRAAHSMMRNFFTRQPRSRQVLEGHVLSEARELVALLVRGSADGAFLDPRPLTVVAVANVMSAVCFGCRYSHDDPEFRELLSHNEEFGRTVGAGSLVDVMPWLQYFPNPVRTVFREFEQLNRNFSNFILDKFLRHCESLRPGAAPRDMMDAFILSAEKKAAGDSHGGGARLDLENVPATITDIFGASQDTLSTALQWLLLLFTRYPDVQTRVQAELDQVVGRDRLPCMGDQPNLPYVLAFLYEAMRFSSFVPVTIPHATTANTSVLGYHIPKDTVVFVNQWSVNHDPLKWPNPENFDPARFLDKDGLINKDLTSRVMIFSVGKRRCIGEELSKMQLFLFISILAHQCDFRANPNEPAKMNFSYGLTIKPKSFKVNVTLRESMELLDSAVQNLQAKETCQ

CYP2C9 = CYP2C9 (Homo sapiens, UniProt P11712); assay: Inhibition of recombinant human CYP2C9 expressed in baker's yeast-derived microsomes (Sacchrosomes) at 10 uM using 3-cyano-7-ethoxycoumarin substrate by EROD assay relative to control; format: ADME; conditions: probe 3-cyano-7-ethoxycoumarin; outline: as §2
Cytochrome P450 1B1 = molecular target: T4, Cytochrome P450 1B1 (Homo sapiens, UniProt Q16678); assay: Inhibition of human recombinant CYP1B1 expressed in HEK293 cells using 7-ethoxyresorufin substrate substrate preincubated for 30 mins followed by substrate addition and measured after 60 mins by fluorescence assay relative to control; format: ADME, cell-based; outline: as §1
T4 sequence (Q16678 whole entry): T3 sequence (Q16678 whole entry)

Chain of Cytochrome P450 2D6 (P10635 whole entry): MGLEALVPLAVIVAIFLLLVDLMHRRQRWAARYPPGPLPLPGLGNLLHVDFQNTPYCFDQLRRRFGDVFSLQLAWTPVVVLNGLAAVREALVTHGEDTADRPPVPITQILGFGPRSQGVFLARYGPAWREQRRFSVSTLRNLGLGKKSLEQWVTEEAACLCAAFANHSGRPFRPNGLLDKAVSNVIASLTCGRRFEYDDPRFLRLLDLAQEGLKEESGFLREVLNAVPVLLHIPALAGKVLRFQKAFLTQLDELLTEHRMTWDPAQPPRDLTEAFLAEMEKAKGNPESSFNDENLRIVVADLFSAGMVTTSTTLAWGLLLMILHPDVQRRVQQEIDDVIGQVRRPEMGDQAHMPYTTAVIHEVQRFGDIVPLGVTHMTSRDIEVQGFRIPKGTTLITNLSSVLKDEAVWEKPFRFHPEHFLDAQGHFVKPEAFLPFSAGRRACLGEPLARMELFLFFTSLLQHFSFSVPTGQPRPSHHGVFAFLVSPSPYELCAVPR
Chain of CYP2D6 (P10635 whole entry, canonical isoform): as the sequence (P10635 whole entry) above
Chain of CYP2C9 (P11712 whole entry): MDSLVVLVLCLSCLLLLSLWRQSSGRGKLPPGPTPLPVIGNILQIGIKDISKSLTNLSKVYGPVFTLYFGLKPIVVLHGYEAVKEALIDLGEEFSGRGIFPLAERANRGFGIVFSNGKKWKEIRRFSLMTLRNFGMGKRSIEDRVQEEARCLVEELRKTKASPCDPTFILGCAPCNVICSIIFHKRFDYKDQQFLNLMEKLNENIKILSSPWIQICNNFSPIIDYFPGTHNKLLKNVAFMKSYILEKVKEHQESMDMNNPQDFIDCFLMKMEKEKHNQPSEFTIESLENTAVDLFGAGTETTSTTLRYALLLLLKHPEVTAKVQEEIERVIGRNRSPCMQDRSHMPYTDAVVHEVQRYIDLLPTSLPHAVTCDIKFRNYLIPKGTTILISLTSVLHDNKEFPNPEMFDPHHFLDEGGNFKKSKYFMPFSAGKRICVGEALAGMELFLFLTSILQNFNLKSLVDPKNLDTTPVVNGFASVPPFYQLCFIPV
Chain of Cytochrome P450 2C9 (P11712 whole entry): as above
Chain of Cytochrome P450 3A4 (P08684 whole entry): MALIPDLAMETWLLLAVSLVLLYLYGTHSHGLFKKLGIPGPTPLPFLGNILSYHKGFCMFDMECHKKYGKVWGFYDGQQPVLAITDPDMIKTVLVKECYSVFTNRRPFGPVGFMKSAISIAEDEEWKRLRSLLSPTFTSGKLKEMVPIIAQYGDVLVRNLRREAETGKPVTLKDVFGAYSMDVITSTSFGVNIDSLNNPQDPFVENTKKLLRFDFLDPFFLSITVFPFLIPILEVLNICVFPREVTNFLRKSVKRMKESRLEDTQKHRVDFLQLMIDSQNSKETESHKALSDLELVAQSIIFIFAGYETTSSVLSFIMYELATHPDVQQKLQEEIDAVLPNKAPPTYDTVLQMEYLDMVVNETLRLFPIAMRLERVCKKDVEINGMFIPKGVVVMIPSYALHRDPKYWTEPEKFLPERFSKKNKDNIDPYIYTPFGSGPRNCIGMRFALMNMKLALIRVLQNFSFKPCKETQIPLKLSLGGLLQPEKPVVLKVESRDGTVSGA
Chain of Cytochrome P450 2C19 (P33261 whole entry): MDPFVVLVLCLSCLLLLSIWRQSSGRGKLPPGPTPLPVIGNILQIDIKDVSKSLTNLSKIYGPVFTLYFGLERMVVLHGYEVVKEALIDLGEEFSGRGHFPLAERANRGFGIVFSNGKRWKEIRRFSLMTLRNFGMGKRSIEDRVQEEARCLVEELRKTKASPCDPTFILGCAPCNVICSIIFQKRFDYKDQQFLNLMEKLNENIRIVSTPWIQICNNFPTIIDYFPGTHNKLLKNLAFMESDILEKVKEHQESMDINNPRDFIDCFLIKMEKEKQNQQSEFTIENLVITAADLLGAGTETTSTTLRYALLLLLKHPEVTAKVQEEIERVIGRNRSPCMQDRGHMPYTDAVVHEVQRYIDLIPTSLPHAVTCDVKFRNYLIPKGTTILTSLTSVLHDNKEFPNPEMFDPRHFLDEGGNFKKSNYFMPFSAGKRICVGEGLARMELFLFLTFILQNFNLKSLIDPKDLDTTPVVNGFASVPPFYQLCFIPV

**Q.** COc1c2ccoc2cc2oc(=O)ccc12 [BERGAPTEN] was tested. Which IC50 (Cytochrome P450 1A2) did it give?
**A.** 90 nM

**Q.** And the Ki (Cytochrome P450 1A2)?
**A.** 60 nM

**Q.** And the IC50 (Cytochrome P450 2C19)?
**A.** > 10000 nM

**Q.** What about the IC50 (Cytochrome P450 2D6) of the same compound?
**A.** > 10000 nM

**Q.** What about the IC50 (Cytochrome P450 1A1) of the same compound?
**A.** 80 nM

**Q.** And the Ki (Cytochrome P450 1A1)?
**A.** 60 nM

**Q.** What about the IC50 (Cytochrome P450 3A4) of the same compound?
**A.** > 10000 nM

**Q.** And the inhibition at 10 µM (CYP2D6)?
**A.** 9%

**Q.** And the IC50 (Cytochrome P450 2C9)?
**A.** > 10000 nM

**Q.** What about the inhibition at 10 µM (CYP1B1) of the same compound?
**A.** 20%

**Q.** And the inhibition at 10 µM (CYP2C9)?
**A.** 4%

**Q.** What about the IC50 (Cytochrome P450 1B1) of the same compound?
**A.** 15300 nM

**Q.** For COc1c2ccoc2c(OC)c2oc(=O)ccc12 [ISOPIMPINELLIN], which IC50 (Cytochrome P450 1A2) is on record?
**A.** 40 nM

**Q.** What about the Ki (Cytochrome P450 1A2) of the same compound?
**A.** 28 nM

**Q.** And the IC50 (Cytochrome P450 2C19)?
**A.** > 10000 nM

**Q.** What about the IC50 (Cytochrome P450 2D6) of the same compound?
**A.** > 10000 nM

**Q.** What about the IC50 (Cytochrome P450 1A1) of the same compound?
**A.** 20 nM

**Q.** And the Ki (Cytochrome P450 1A1)?
**A.** 12 nM

**Q.** What about the IC50 (Cytochrome P450 3A4) of the same compound?
**A.** > 10000 nM

**Q.** And the inhibition at 10 µM (CYP2D6)?
**A.** 0%

**Q.** And the IC50 (Cytochrome P450 2C9)?
**A.** > 10000 nM

**Q.** What about the inhibition at 10 µM (CYP1B1) of the same compound?
**A.** 55%

**Q.** What about the inhibition at 10 µM (CYP2C9) of the same compound?
**A.** 0%

**Q.** What about the IC50 (Cytochrome P450 1B1) of the same compound?
**A.** 6380 nM
